Apaf-1 inh = inhibitors of human Apaf-1 apoptosome, primary screen, biochemical, DEVD-Rh110 fluorescence, uHTS. Apoptotic protease-activating factor 1 (Homo sapiens), O14727. reconstituted apoptosome caspase-3 activity. inhibition, % at 20 µM. 330,000 tested, 0.71% active. AID 489030, 2010; active = inhibition of at least 40% at 20 µM
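Material: biochemical Apaf-1 apoptosome reconstitution. Medium: Hepes buffer, pH 7.5. Also added: cytochrome c activation, bis-DEVD rhodamine 110 substrate. Timing: 30 min compound preincubation, 50 min activation, room temperature. Measured by: rhodamine 110 fluorescence at Ex 480/Em 540 nm.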
DTT redox prof = compounds producing H2O2 with reducing agent – biochemical, NIH compound library profiling, artefact control for MLSCN library redox annotation, primary screen. DTT-dependent redox cycling H2O2, phenol red/HRP absorbance; 100% = 100 µM peroxide control, 0% = buffer. activation, % at 10 µM. 200,000 tested, 0.03% active;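 active = activation of at least 50% relative to the plate's high and low controls in the primary single-dose screen; inactive = activation below 50%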;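 note: compound incubated with DTT at 0.8 mM final as the reducing agent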
GSTO1 inh = inhibitors of recombinant GSTO1, primary screen, counter-screen for RBBP9 inhibitor project, biochemical, fluorescence polarization; Glutathione S-transferase omega-1 (Homo sapiens), P78417; 300,000 tested, 1.1% active; activity-based probe fluorescence polarization; inhibition, % at 5.96 µM;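 active = inhibition above the campaign mean inhibition plus 3 SD, cut at about 35% in these data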
Target sequence (P78417 whole entry, looked up): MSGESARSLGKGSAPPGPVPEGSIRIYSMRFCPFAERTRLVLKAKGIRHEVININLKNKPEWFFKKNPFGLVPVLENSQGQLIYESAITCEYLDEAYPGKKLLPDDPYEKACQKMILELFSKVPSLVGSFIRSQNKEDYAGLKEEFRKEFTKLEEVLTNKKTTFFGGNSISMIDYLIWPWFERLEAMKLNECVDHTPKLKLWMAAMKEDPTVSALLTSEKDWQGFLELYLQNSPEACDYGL
SUMO HTRF inh = inhibitors of in vitro SUMOylation cascade, primary screen, biochemical, HTRF, uHTS; SUMO-conjugating enzyme UBC9 (Homo sapiens), P63279; HTRF SUMOylation assay, SAE1/SAE2 + UBC9; inhibition, % at 35 µM; 290,000 tested, 0.36% active; in the data active = inhibition above about 50%, passing the limit was not always enough
Target sequence (P63279 whole entry, looked up): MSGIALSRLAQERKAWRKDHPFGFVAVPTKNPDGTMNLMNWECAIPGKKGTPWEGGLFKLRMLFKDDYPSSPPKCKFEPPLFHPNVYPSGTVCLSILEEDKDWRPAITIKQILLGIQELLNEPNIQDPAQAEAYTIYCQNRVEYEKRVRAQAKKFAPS
HKDC1 inh = HKDC1 hexokinase inhibitors, primary screen, biochemical, fluorescence, uHTS; Q2TB90; recombinant HKDC1, G6PDH/diaphorase resazurin coupled fluorescence; inhibition, % at 20 µM; 340,000 tested, 0.16% active;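 active = inhibition above about 35% when tested at 20 µM, limit read from the data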
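Material – in-house recombinant HK5 (HKDC1) enzyme · Quantity – HKDC1 at 5 µg/mL · Buffer or medium – pH 8.0 Tris buffer with 10 mM MgCl2 · Reagent – glucose with 1 mM ATP · Dosing – single 20 µM dose · Times – reaction time 90 min, room temperature, protected from light · Technique – resorufin fluorescence at 613 nm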
GSTO1 confirm = GSTO1 inhibitor hit confirmation, counter-screen for RBBP9 inhibitor project, biochemical, fluorescence polarization, triplicate; recombinant GSTO1, probe fluorescence polarization; shares compounds with GSTO1 inh; AID 2176, 2009; 2,400 tested, 54% active; inhibition, % at 5.96 µM;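 active = inhibition above the primary screen's cutoff, its mean inhibition plus 3 SD, cut at about 35% in these data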;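 note: loss of polarization as inhibitors block binding of rhodamine sulfonate ester activity probe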
Each line names hits and unclear results; the compound was inactive in the other large screens (follow-up assays come after a bar, where shown). Sampled rows, rich in hits. Any-hit rate of the full collection: about 1.4%.

C/C(CC(=O)N1CCN(C=O)CC1)=N\NC(=O)c1ccc([N+](=O)[O-])cc1	none
Cc1cc(/C=C2\SC(=S)NC2=O)c(C)n1C1CC1	GSTO1 inh 40 | GSTO1 confirm 51
Oc1cc(O)c2c(c1)O[C@H](c1ccc(O)c(O)c1)[C@H](O)C2	GSTO1 inh 39.6 (no result: DTT redox prof) | GSTO1 confirm inactive
COc1ccccc1NC(=O)CCCCCN1C(=O)c2cccc([N+](=O)[O-])c2C1=O	none (no result: DTT redox prof)
CCOC(=O)Cc1c(C)c2c(O)cc(O)cc2oc1=O	GSTO1 inh 59 | GSTO1 confirm inactive
CCN(c1ccc(NC(=O)COC(=O)CCC(=O)c2ccc(F)cc2)cc1)C(C)C	GSTO1 inh 38.5 | GSTO1 confirm inactive
O=C(Nc1ccc(C(=O)N2CCCC2)cc1)C1CCC1	none (no result: Apaf-1 inh, DTT redox prof, GSTO1 inh, SUMO HTRF inh)
O=C(NCCc1cccc(Cl)c1)c1cccc(-n2cnnn2)c1	none (no result: DTT redox prof, GSTO1 inh, SUMO HTRF inh)
COCc1cc(=O)n2[nH]c(-c3ccco3)cc2n1	none (no result: DTT redox prof)
Cc1ccc(N(NC(=O)C(O)(c2ccccc2)c2ccccc2)C(=O)CCl)cc1	GSTO1 inh 82 | GSTO1 confirm 92
COc1cc(/C=C2/C(=O)c3cccc([N+](=O)[O-])c3C2=O)c(Br)cc1O	GSTO1 inh 47.1 (no result: Apaf-1 inh) | GSTO1 confirm 54.8
CCCn1c(=O)c(C(=O)OCC)c(O)c2cc(Br)ccc21	none
O=C1CCCC/C1=C\Nc1ccc(O)cc1	GSTO1 inh 42 | GSTO1 confirm inactive
COc1ccc(CN(C)CCCn2cnc(C(=O)Nc3ccc(C)c(C)c3)n2)cc1OC	none (no result: Apaf-1 inh, DTT redox prof, GSTO1 inh, SUMO HTRF inh)
COC(=O)C1=C(C)N(CC2CCCO2)C(=O)/C1=C\c1ccc(O)cc1 (configuration not stated)	GSTO1 inh 43 | GSTO1 confirm inactive
Fc1ccccc1-c1csc(=Nc2cccnc2)n1CCCn1ccnc1	GSTO1 inh 41.3 | GSTO1 confirm inactive
O=CN/C=C/c1cc(O)ccc1O	GSTO1 inh 72 (no result: DTT redox prof) | GSTO1 confirm inactive
COC(=O)CCC(=O)OC1(C)C(=O)C2=CN(CC(C)C)C(c3ccc(OC)cc3)=CC2=C(Br)C1=O (configuration not stated)	Apaf-1 inh 52, GSTO1 inh 59 (no result: DTT redox prof, HKDC1 inh) | GSTO1 confirm 53
O=S(=O)(Nc1ccc2c(c1)OCO2)c1ccc(Cl)cc1F	none (no result: DTT redox prof, GSTO1 inh, SUMO HTRF inh)
O=C(CSc1nnc(CNC(=O)c2ccccc2)o1)NCCc1ccccc1	none (no result: DTT redox prof)
COc1ccc(NC(=O)CCCn2cnc3ccccc3c2=O)c(OC)c1	none (no result: DTT redox prof)
COc1ccc(-c2oc3ccccc3c2C#CC(C)(C)O)cc1	none (no result: DTT redox prof, GSTO1 inh, SUMO HTRF inh)
O=C(CCl)Nc1ccccc1C(=O)c1ccccc1	GSTO1 inh 82 | GSTO1 confirm 98
O=C1/C(=C2\C(=O)N(Cc3ccc(F)cc3)c3ccccc32)SC(=S)N1CCS(=O)(=O)O	none (no result: DTT redox prof)
Cc1cc([N+](=O)[O-])cc2c1NCC1CC=CC21 (configuration not stated)	none
O=C(NCCc1ccco1)c1cc(COc2cccc(C(F)(F)F)c2)on1	none (no result: DTT redox prof)
O=c1[nH]c2ccc(Br)cc2c(-c2ccccc2)c1N1CCOCC1	none
Cc1cccc(NC(=S)NCCc2ccccc2)c1C	none (no result: DTT redox prof)
COc1cccc(N=Nc2c(=O)[nH]n3c(C)cc(C)nc23)c1	GSTO1 inh 38.1 | GSTO1 confirm inactive
COCc1nc2ccccc2n1CCc1ccccc1	GSTO1 inh 40 (no result: DTT redox prof) | GSTO1 confirm inactive
Cc1[nH][nH]c(=O)c1C(c1c(C)[nH][nH]c1=O)c1cn(C)c2ccccc12	none (no result: Apaf-1 inh, GSTO1 inh)
CCOC(=O)c1ccc2c(c1)C1C=CCC1C(C(=O)O)N2 (configuration not stated)	GSTO1 inh 52, SUMO HTRF inh 60 (no result: HKDC1 inh) | GSTO1 confirm 39
O=C(CNC(=S)NC(=O)c1ccc(Br)o1)c1ccccc1	GSTO1 inh 46 | GSTO1 confirm inactive
Cc1cccc(C)c1NC(=S)NCCc1ccc(O)c(O)c1	GSTO1 inh 38 | GSTO1 confirm inactive
Cc1cc(C)n(C(=O)c2ccc([N+](=O)[O-])cc2Cl)n1	none (no result: DTT redox prof)
CCc1cccc(NC(=O)CSC2=NS(=O)(=O)c3ccccc32)c1	GSTO1 inh 55 | GSTO1 confirm inactive
Cc1cc2nn(-c3ccc(F)cc3)nc2cc1N	none (no result: DTT redox prof)
O=C(O)CCc1ccc(-c2ccccc2)n1-c1cccc(C(=O)O)c1	none (no result: DTT redox prof)
Cc1cccn2c(=O)c3cc(C(=O)NC4CCCCC4C)n(C)c3nc12 (configuration not stated)	none (no result: DTT redox prof)
COc1ccc(C2C(O)C(c3c[nH]c4ccccc34)=NN2C(=O)CCl)cc1 (configuration not stated)	GSTO1 inh 88 (no result: DTT redox prof) | GSTO1 confirm 93
O=C1CCc2cc(NS(=O)(=O)c3ccccc3)cc3c2N1CC3	none (no result: DTT redox prof, SUMO HTRF inh)
Cc1cccc(NC(=O)CSCc2cc(=O)n3nc(C4CC4)sc3n2)c1	none (no result: DTT redox prof)
CCCCN(C(=O)Cc1ccc2c(c1)OCCO2)c1c(N)n(CCC)c(=O)[nH]c1=O	none (no result: DTT redox prof, GSTO1 inh, SUMO HTRF inh)
CCOc1cc(/C=N/NC(=O)c2ccccn2)ccc1OC(=O)c1cccs1	none (no result: DTT redox prof)
C=C(C)c1cccc(C(C)(C)NC(=O)Nc2ncccn2)c1	GSTO1 inh 38.7 | GSTO1 confirm inactive
CC(=O)c1c(C)cc(C)c(CSc2ccccn2)c1C	none (no result: DTT redox prof)
Cc1oc2c(c1C(=O)NCc1cccnc1)C(=O)c1ccccc1C2=O	Apaf-1 inh 86, GSTO1 inh 60 | GSTO1 confirm 48
COc1cccc(N2C(=NC(=O)CCc3ccccc3)SC3CS(=O)(=O)CC32)c1 (configuration not stated)	none (no result: DTT redox prof)
Cc1ccc(NCN2C(=O)C3C4C=CC(C4)C3C2=O)cc1 (configuration not stated)	none
COC(=O)c1ccc(-n2nnnc2SCC(=O)Nc2ccccc2F)cc1	none (no result: DTT redox prof)
CC(=O)C(C(C)=O)c1c(Cl)c(O)c(O)c2c(C(=O)c3ccccc3)coc12	GSTO1 inh 58 | GSTO1 confirm inactive
O=C(CCl)Nc1ccccc1Sc1ccc(Cl)cc1	GSTO1 inh 90 | GSTO1 confirm 94
O=C(O)c1cccc(S(=O)(=O)N(Cc2ccccc2)c2cccc(C(F)(F)F)c2)c1	none (no result: DTT redox prof)
CC(=O)Nc1ccc(S(=O)(=O)N(C)CC(=O)OCC(=O)N2CC(C)OC(C)C2)cc1 (configuration not stated)	none (no result: DTT redox prof, SUMO HTRF inh)
O=C(NCc1cccnc1)NC1(C(F)(F)F)Oc2ccccc2O1	GSTO1 inh 41 | GSTO1 confirm inactive
